From publication PMC4633020 (Journal of medicinal chemistry, 2015)
Entries after “also recorded” stand apart in the source; their conditions may differ.

Key:
E. faecium NCTC 7171 = assay: MIC, broth microdilution; type: cell-based, Enterococcus faecium; conditions: for MIC: Enterococcus faecium, NCTC7171, E. faecium NCTC 7171; for antibacterial activity against E. faecium (in words): SAR discussion, E. faecium NCTC 7171
[1] = In vitro metabolic stability in human liver S9; type: in vitro ADME; conditions: calculated from in vitro half-life in human liver S9
[2] = Plasma-protein binding, equilibrium dialysis; type: in vitro ADME; conditions: human plasma
[3] = test system: other bacteria in the ESKAPE panel; assay: Antibacterial screening against the ESKAPE panel; type: cell-based; conditions: result in words
PBP2a of S. aureus = PBP2a of S. aureus (Staphylococcus aureus, UniProt P07944); assay: BOCILLIN FL binding assay for PBP2a; conditions: at concentrations of up to 100 μg/mL
Sequence of PBP2a of S. aureus (P07944 whole entry): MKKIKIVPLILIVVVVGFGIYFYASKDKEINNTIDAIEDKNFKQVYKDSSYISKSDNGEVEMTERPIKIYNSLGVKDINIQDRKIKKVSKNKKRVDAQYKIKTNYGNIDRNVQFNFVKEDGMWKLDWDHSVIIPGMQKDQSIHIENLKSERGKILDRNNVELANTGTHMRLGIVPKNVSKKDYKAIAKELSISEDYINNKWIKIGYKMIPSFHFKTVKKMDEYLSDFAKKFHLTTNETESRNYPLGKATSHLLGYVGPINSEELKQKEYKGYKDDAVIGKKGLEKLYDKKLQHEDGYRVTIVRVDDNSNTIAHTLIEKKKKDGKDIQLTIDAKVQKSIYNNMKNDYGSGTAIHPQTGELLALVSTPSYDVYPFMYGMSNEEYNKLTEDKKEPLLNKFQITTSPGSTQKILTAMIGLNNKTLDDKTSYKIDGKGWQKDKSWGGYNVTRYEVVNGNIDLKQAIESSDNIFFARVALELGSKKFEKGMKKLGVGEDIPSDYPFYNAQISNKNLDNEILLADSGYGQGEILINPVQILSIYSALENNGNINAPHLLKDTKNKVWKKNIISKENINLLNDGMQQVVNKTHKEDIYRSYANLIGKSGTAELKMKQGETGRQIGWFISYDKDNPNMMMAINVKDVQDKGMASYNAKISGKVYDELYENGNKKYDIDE

PBP5fm of E. faecium = assay: BOCILLIN FL binding assay for PBP5fm; conditions: at up to 100 μg/mL
Outline: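 Recombinant PBP5 (aa 34-678, E. faecium D63r) carried an N-terminal His-tag, was expressed in E. coli BL21(DE3), and was purified by anion exchange then metal chelate column. Enzyme (40 μM final) was preincubated with test compound in 25 mM Hepes, 1 M NaCl, pH 7.0 at 37 °C. BOCILLIN FL (30 μM final) was then added, with incubations of 20 min. Labelling was read by 12% SDS-PAGE fluorescence scan and band quantitation against a no-inhibitor control.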

[4] = test system: PBPs in the E. faecium membrane fractions; assay: PBP inhibition in E. faecium membrane fractions; type: binding; conditions: data less clear due to low PBP copy numbers
[5] = marketed antibiotics; cited from earlier work
E. faecium NCTC7171 = assay: Macromolecular synthesis assays; type: cell-based, Enterococcus faecium; conditions: 2 × MIC (8 μg/mL), 120 min
transcription = assay: In vitro transcription assay; type: biochemical; conditions: T7 transcription kit
[6] = test system: transcription and translation (β-galactosidase expression); assay: Tandem in vitro transcription and translation assay; type: biochemical, Escherichia coli; conditions: E. coli S30 extract
Hemolysis assay = conditions: red blood cells

CC1=C(C(N)=O)C(c2ccc(OC(C)C)cc2)n2nc(SCc3ccccc3)nc2N1 (stereo not shown) [Compound 10, 2-(Benzylthio)-7-(4-isopropoxyphenyl)-5-methyl-4,7-dihydro-[1,2,4]triazolo[1,5-a]pyrimidine-6-carboxamide]
MIC (E. faecium NCTC 7171): ≤ 8 µg/mL | Apparent intrinsic clearance [1]: 10.9 mLmin^−1kg^−1 | Plasma-protein binding (in words) [2]: high

COc1ccc(C2C(C(N)=O)=C(C)Nc3nc(SCc4ccccc4)nn32)cc1OC (stereo not shown) [Compound 9]
antibacterial activity against E. faecium (in words) (E. faecium NCTC 7171): loss of antimicrobial activity

CC1=C(C(N)=O)C(c2ccc(N(C)C)cc2)n2nc(SCc3ccncc3)nc2N1 (stereo not shown) [Compound 75]
antibacterial activity against E. faecium (in words) (E. faecium NCTC 7171): loss of activity

CCSc1ccc(C2C(C(N)=O)=C(C)Nc3nc(SCc4ccccc4)nn32)cc1 (stereo not shown) [Compound 13, 2-(Benzylthio)-7-(4-ethylthiophenyl]-5-methyl-4,7-dihydro[1,2,4]-triazolo[1,5-a]pyrimidine-6-carboxamide]
improvement of the anti-E. faecium activity (E. faecium NCTC 7171; compared to the 4-OCH3 (7) and 4-SMe (12) derivatives): 32 fold | Apparent intrinsic clearance [1]: <10.4 mLmin^−1kg^−1 | Plasma-protein binding (in words) [2]: high

CC1=C(C(N)=O)C(c2ccc(C(C)C)cc2)n2nc(SCc3ccccc3)nc2N1 (stereo not shown) [Compound 1, 2-(Benzylthio)-7-(4-isopropylphenyl)-5-methyl-4,7-dihydro-[1,2,4]triazolo[1,5-a]pyrimidine-6-carboxamide]
MIC (E. faecium NCTC 7171): ≤ 8 µg/mL | antibacterial activity against the other bacteria in the ESKAPE panel [3]: No antibacterial activity | Apparent intrinsic clearance [1]: 11.1 mLmin^−1kg^−1 | inhibition of recombinant PBP2a (PBP2a of S. aureus): no inhibition; also recorded: did not inhibit | inhibition of PBP5fm (PBP5fm of E. faecium): no inhibition; also recorded: did not inhibit | inhibition of PBPs in E. faecium membranes [4]: did not inhibit

CC1=C(C(N)=O)C(c2ccc(O)cc2)n2nc(SCc3ccccc3)nc2N1 (stereo not shown) [Compound 6]
antibacterial activity against E. faecium (in words) (E. faecium NCTC 7171): loss of antimicrobial activity

CC1=C(C(N)=O)C(c2ccc(N(C)C)cc2)n2nc(SCc3ccc([N+](=O)[O-])cc3)nc2N1 (stereo not shown) [Compound 83, 2-(4-Nitrobenzylthio)-7-(4-dimethylaminophenyl)-5-methyl-4,7-dihydro[1,2,4]triazolo[1,5-a]pyrimidine-6-carboxamide]
antibacterial activity against E. faecium (in words) (E. faecium NCTC 7171): as good as compound 16 | Apparent intrinsic clearance [1]: <10.4 mLmin^−1kg^−1 | Plasma-protein binding (in words) [2]: high

CC1=C(C(N)=O)C(c2ccc(C(F)(F)F)cc2)n2nc(SCc3ccccc3)nc2N1 (stereo not shown) [Compound 21]
MIC (E. faecium NCTC 7171): ≤ 8 µg/mL | antibacterial activity against E. faecium (in words) (E. faecium NCTC 7171): retained activity

COc1ccc(C2C(C(N)=O)=C(C)Nc3nc(SCc4ccccc4)nn32)cc1O (stereo not shown) [Compound 8]
antibacterial activity against E. faecium (in words) (E. faecium NCTC 7171): loss of antimicrobial activity

CC1=C(C(N)=O)C(c2ccc(N(C)C)cc2)n2nc(Sc3ccccn3)nc2N1 (stereo not shown) [Compound 76]
antibacterial activity against E. faecium (in words) (E. faecium NCTC 7171): loss of activity

teicoplanin
plasma protein binding [5]: > 91%

CC1=C(C(N)=O)C(c2ccc(C(=O)O)cc2)n2nc(SCCNC(=O)OCc3ccccc3)nc2N1 (stereo not shown) [Compound 74]
antibacterial activity against E. faecium (in words) (E. faecium NCTC 7171): not tolerated

CC1=C(C(N)=O)C(c2ccc(OC(F)(F)F)cc2)n2nc(SCc3ccccc3)nc2N1 (stereo not shown) [Compound 11]
MIC (E. faecium NCTC 7171): ≤ 8 µg/mL | antibacterial activity against E. faecium (in words) (E. faecium NCTC 7171): retained activity

CC1=C(C(N)=O)C(c2ccccc2C(F)(F)F)n2nc(SCc3ccccc3)nc2N1 (stereo not shown) [Compound 27]
antibacterial activity against E. faecium (in words) (E. faecium NCTC 7171): inactive

CC1=C(C(N)=O)C(c2ccc(C#N)cc2)n2nc(SCc3ccccc3)nc2N1 (stereo not shown) [Compound 24]
antibacterial activity against E. faecium (in words) (E. faecium NCTC 7171): retained activity

CCCCCCCCCC(=O)N[C@@H](Cc1c[nH]c2ccccc12)C(=O)N[C@H](CC(N)=O)C(=O)N[C@@H](CC(=O)O)C(=O)N[C@@H]1C(=O)NCC(=O)N[C@@H](CCCN)C(=O)N[C@@H](CC(=O)O)C(=O)N[C@H](C)C(=O)N[C@@H](CC(=O)O)C(=O)NCC(=O)N[C@H](CO)C(=O)N[C@@H]([C@H](C)CC(=O)O)C(=O)N[C@@H](CC(=O)c2ccccc2N)C(=O)O[C@@H]1C [daptomycin]
plasma protein binding [5]: > 91%

CSc1ccc(C2C(C(N)=O)=C(C)Nc3nc(SCc4ccccc4)nn32)cc1 (stereo not shown) [Compound 12]
antibacterial activity against E. faecium (in words) (E. faecium NCTC 7171): devoid of activity

CC1=C(C(N)=O)C(c2ccc(N(C)C)cc2)n2nc(SCc3ccc(SC(F)(F)F)cc3)nc2N1 (stereo not shown) [Compound 82]
antibacterial activity against E. faecium (in words) (E. faecium NCTC 7171): as active as compound 1

CNC(=O)C1=C(C)Nc2nc(SCc3ccccc3)nn2C1c1ccc(N(C)C)cc1 (stereo not shown) [Compound 45]
antibacterial activity against E. faecium (in words) (E. faecium NCTC 7171): slight reduction of activity

CC1=C(C(=O)Nc2ccccc2)C(c2ccc(N(C)C)cc2)n2nc(SCc3ccccc3)nc2N1 (stereo not shown) [Compound 51]
antibacterial activity against E. faecium (in words) (E. faecium NCTC 7171): slight reduction of activity

CC1=C(C(N)=O)C(c2ccccc2)n2nc(SCc3ccccc3)nc2N1 (stereo not shown) [Compound 2]
antibacterial activity against E. faecium (in words) (E. faecium NCTC 7171): loss of antibacterial activity

CC1=C(C(N)=O)C(c2ccc(N(C)C)cc2)n2nc(SCCNC(=O)OCc3ccccc3)nc2N1 (stereo not shown) [Compound 72]
antibacterial activity against E. faecium (in words) (E. faecium NCTC 7171): not tolerated

CCc1ccc(C2C(C(N)=O)=C(C)Nc3nc(SCc4ccccc4)nn32)cc1 (stereo not shown) [Compound 4]
MIC (E. faecium NCTC 7171): ≤ 8 µg/mL

CCN(CC)c1ccc(C2C(C(N)=O)=C(C)Nc3nc(SCc4ccccc4)nn32)cc1 (stereo not shown) [Compound 17]
MIC (E. faecium NCTC 7171): ≤ 8 µg/mL

Cc1onc(-c2ccccc2)c1C(=O)N[C@@H]1C(=O)N2[C@@H]1SC(C)(C)[C@@H]2C(=O)O [oxacillin]
plasma protein binding [5]: > 91%

CC1=C(C(N)=O)C(c2ccc(N(C)C)cc2)n2nc(SCc3ccccc3)nc2N1 (stereo not shown) [Compound 16, 2-(Benzylthio)-7-(4-dimethylaminophenyl)-5-methyl-4,7-dihydro[1,2,4]triazolo[1,5-a]pyrimidine-6-carboxamide]
MIC (E. faecium NCTC 7171): ≤ 8 µg/mL | Apparent intrinsic clearance [1]: <10.4 mLmin^−1kg^−1 | inhibition of peptidoglycan biosynthesis (E. faecium NCTC7171; D-[2,3-3H]-alanine incorporation): notable inhibition | inhibition of translation (protein synthesis) (E. faecium NCTC7171; L-[4,5-3H]-leucine incorporation): did not inhibit | inhibition of transcription (RNA synthesis) (E. faecium NCTC7171; [5,6-3H]-uridine incorporation): did not inhibit | inhibition of replication (DNA synthesis) (E. faecium NCTC7171; [methyl-3H]-thymidine incorporation): did not inhibit | effect on in vitro transcription (transcription): did not show any effect | effect on in vitro transcription and translation [6]: did not show any effect | hemolysis at 64 μg/mL (Hemolysis assay): 1 to 2%

CC1=C(C(N)=O)C(c2ccc(N(C)C)cc2)n2nc(SCc3ccc(C#N)cc3)nc2N1 (stereo not shown) [Compound 84, 2-(4-Cyanobenzylthio)-7-(4-dimethylaminophenyl)-5-methyl-4,7-dihydro-[1,2,4]triazolo[1,5-a]pyrimidine-6-carboxamide]
antibacterial activity against E. faecium (in words) (E. faecium NCTC 7171): as active as compound 1 | Apparent intrinsic clearance [1]: <10.4 mLmin^−1kg^−1 | inhibition of recombinant PBP2a (PBP2a of S. aureus): lacked the ability to inhibit; also recorded: did not inhibit | inhibition of PBP5fm (PBP5fm of E. faecium): lacked the ability to inhibit; also recorded: did not inhibit | inhibition of PBPs in E. faecium membranes [4]: did not inhibit | hemolysis at 64 μg/mL (Hemolysis assay): 1 to 2%

CC1=C(C(N)=O)C(c2ccc(Cl)cc2)n2nc(SCc3ccccc3)nc2N1 (stereo not shown) [Compound 23]
antibacterial activity against E. faecium (in words) (E. faecium NCTC 7171): did not show any activity

CC1=C(C(N)=O)C(c2ccc(C(C)C)cc2)n2nc(SCCNC(=O)OCc3ccccc3)nc2N1 (stereo not shown) [Compound 73]
antibacterial activity against E. faecium (in words) (E. faecium NCTC 7171): not tolerated

CC1=C(C(N)=O)C(c2ccc(F)cc2)n2nc(SCc3ccccc3)nc2N1 (stereo not shown) [Compound 22]
antibacterial activity against E. faecium (in words) (E. faecium NCTC 7171): did not show any activity

COc1ccc(C2C(C(N)=O)=C(C)Nc3nc(SCc4ccccc4)nn32)cc1 (stereo not shown) [Compound 7]
antibacterial activity against E. faecium (in words) (E. faecium NCTC 7171): devoid of activity

CC1=C(C(N)=O)C(c2ccc(N(C)C)cc2)n2nc(SCc3ccc(OC(F)(F)F)cc3)nc2N1 (stereo not shown) [Compound 81]
antibacterial activity against E. faecium (in words) (E. faecium NCTC 7171): no activity

CC1=C(C(N)=O)C(c2ccc(N(C)C)cc2)n2nc(SCc3ccc(C(F)(F)F)cc3)nc2N1 (stereo not shown) [Compound 80]
antibacterial activity against E. faecium (in words) (E. faecium NCTC 7171): no activity

CCN(CC)CCOc1ccc(C2C(C(N)=O)=C(C)Nc3nc(SCc4ccccc4)nn32)cc1 (stereo not shown) [Compound 20]
antibacterial activity against E. faecium (in words) (E. faecium NCTC 7171): no activity

CCOC(=O)C1=C(C)Nc2nc(SCc3ccccc3)nn2C1c1ccc(N(C)C)cc1 (stereo not shown) [Compound 43]
antibacterial activity against E. faecium (in words) (E. faecium NCTC 7171): lost antimicrobial activity

CN(C)c1ccc(C2C3=C(CCCC3=O)Nc3nc(SCc4ccccc4)nn32)cc1 (stereo not shown) [Compound 46]
antibacterial activity against E. faecium (in words) (E. faecium NCTC 7171): abolished activity

CC1=C(C(N)=O)C(C2CCCCC2)n2nc(SCc3ccccc3)nc2N1 (stereo not shown) [Compound 42]
antibacterial activity against E. faecium (in words) (E. faecium NCTC 7171): devoid of activity

CO[C@H]1/C=C/O[C@@]2(C)Oc3c(C)c(O)c4c(O)c(c(/C=N/N5CCN(C)CC5)c(O)c4c3C2=O)NC(=O)/C(C)=C\C=C\[C@H](C)[C@H](O)[C@@H](C)[C@@H](O)[C@@H](C)[C@H](OC(C)=O)[C@@H]1C [rifampicin]
plasma protein binding [5]: > 91%
